≈ marks a conversion by molar mass, not a printed value.
Key:
[1] = system: Staphylococcus aureus; assay: Antibacterial activity against Staphylococcus aureus ATCC 29737 after 18 hrs by agar dilution method; format: functional; conditions: ATCC 29737, 18 h
Method in brief: (§1)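 Agar dilution on Mueller Hinton agar; inoculum about 10^6 CFU/mL applied to plates with twofold serial dilutions of compound in distilled water, 0.01 to 100 μg/mL; 37 °C, 18 h. DMSO-supplemented medium at matching dilution run as solvent control. MIC = lowest concentration giving no visible growth on the plate.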

[2] = system: Staphylococcus epidermidis; assay: Antibacterial activity against Staphylococcus epidermidis ATCC 12229 after 18 hrs by agar dilution method; format: functional; conditions: ATCC 12229, 18 h; method in brief: as §1
[3] = system: Escherichia coli; assay: Antibacterial activity against Escherichia coli ATCC 8739 after 18 hrs by agar dilution method; format: functional; conditions: ATCC 8739, 18 h; method in brief: as §1
[4] = system: Salmonella typhimurium; assay: Antibacterial activity against Salmonella Typhimurium ATCC 1639 after 18 hrs by agar dilution method; format: functional, Salmonella enterica subsp. enterica serovar Typhimurium; conditions: Salmonella enterica, ATCC 1639, 18 h; method in brief: as §1
[5] = system: Pseudomonas aeruginosa; assay: Antibacterial activity against Pseudomonas aeruginosa ATCC 9027 after 18 hrs by agar dilution method; conditions: ATCC 9027, 18 h
[6] = system: Staphylococcus aureus; assay: Antibacterial activity against methicillin-resistant Staphylococcus aureus isolate 2 after 18 hrs by agar dilution method; format: functional; conditions: isolate 2, 18 h
Method in brief: (§2)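 Agar dilution on Mueller Hinton agar. Inoculum about 10^6 CFU/mL applied to plates holding two-fold serial dilutions of compound in distilled water, 0.01 to 100 μg/mL. Incubated 37 °C for 18 h. DMSO solvent control included. MIC taken as the lowest concentration giving no visible growth on the plate.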

[7] = system: Staphylococcus aureus; assay: Antibacterial activity against methicillin-resistant Staphylococcus aureus isolate 1 after 18 hrs by agar dilution method; format: functional; conditions: isolate 1, 18 h; method in brief: as §2
[8] = Cytotoxicity against mouse NIH/3T3 cells after 24 hrs by MTT assay; format: cell-based; conditions: NIH3T3, 24 h
Method in brief: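 NIH/3T3 normal mouse fibroblasts exposed to compounds for 24 h; viability read by MTT colorimetric assay.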

Compound	MIC [1] [µg/mL]	MIC [2] [µg/mL]	MIC [3] [µg/mL]	MIC [4] [µg/mL]	MIC [5] [µg/mL]	MIC [6] [µg/mL]	MIC [7] [µg/mL]	IC50 [8] [µg/mL]
O=C1OC(Cn2sccc2=O)CN1Cc1ccccc1 (stereo not given)	0.5 (≈ 1.72 µM)	0.5 (≈ 1.72 µM)	12.5 (≈ 43.1 µM)	12.5 (≈ 43.1 µM)	12.5 (≈ 43.1 µM)	12.5 (≈ 43.1 µM)	8 (≈ 27.6 µM)	273 (≈ 940 µM)
O=c1cc(Cl)sn1-c1ccccc1	50 (≈ 236 µM)	0.3 (≈ 1.42 µM)	0.6 (≈ 2.83 µM)	0.3 (≈ 1.42 µM)	1.25 (≈ 5.91 µM)			
O=c1ccsn1-c1ccccc1	3.25 (≈ 18.3 µM)	3.25 (≈ 18.3 µM)	12.5 (≈ 70.5 µM)	25 (≈ 141 µM)	12.5 (≈ 70.5 µM)			
O=c1cc(Cl)sn1-c1ccc(N2CCOCC2)c(F)c1	10 (≈ 31.8 µM)	10 (≈ 31.8 µM)	25 (≈ 79.4 µM)	25 (≈ 79.4 µM)	12.5 (≈ 39.7 µM)			
O=C1OC(Cn2sccc2=O)CN1c1cccc(F)c1 (stereo not given)	50 (≈ 170 µM)	100 (≈ 340 µM)	100 (≈ 340 µM)	100 (≈ 340 µM)	100 (≈ 340 µM)			
O=C1OC(Cn2sccc2=O)CN1c1ccccc1 (stereo not given)	0.75 (≈ 2.71 µM)	0.75 (≈ 2.71 µM)	0.01 (≈ 0.0362 µM)	0.01 (≈ 0.0362 µM)	0.01 (≈ 0.0362 µM)	10 (≈ 36.2 µM)	6 (≈ 21.7 µM)	162 (≈ 586 µM)
O=c1ccsn1-c1ccc(C(F)(F)F)cc1	25 (≈ 102 µM)	0.25 (≈ 1.02 µM)	25 (≈ 102 µM)	25 (≈ 102 µM)	25 (≈ 102 µM)			
Cc1ccc(-n2sccc2=O)cc1	25 (≈ 131 µM)	2 (≈ 10.5 µM)	25 (≈ 131 µM)	25 (≈ 131 µM)	25 (≈ 131 µM)			
O=C(O)c1cn(C2CC2)c2cc(N3CCNCC3)c(F)cc2c1=O [CIPROFLOXACIN]	0.5 (≈ 1.51 µM)	1 (≈ 3.02 µM)		0.01 (≈ 0.0302 µM)	0.01 (≈ 0.0302 µM)			
CC(=O)c1ccc(N2CC(Cn3sccc3=O)OC2=O)cc1 (stereo not given)	12.5 (≈ 39.3 µM)	25 (≈ 78.5 µM)	50 (≈ 157 µM)	50 (≈ 157 µM)	100 (≈ 314 µM)			

More lines, main results first:

MIC [1] [µg/mL]	MIC [2] [µg/mL]	MIC [3] [µg/mL]	MIC [4] [µg/mL]	MIC [5] [µg/mL]	Compound	MIC [6] [µg/mL]	MIC [7] [µg/mL]	IC50 [8] [µg/mL]
10 (≈ 47.2 µM)	12.5 (≈ 59.1 µM)	25 (≈ 118 µM)	25 (≈ 118 µM)	25 (≈ 118 µM)	O=c1ccsn1-c1cccc(Cl)c1			
3 (≈ 14.2 µM)	1.5 (≈ 7.09 µM)	10 (≈ 47.2 µM)	10 (≈ 47.2 µM)	10 (≈ 47.2 µM)	O=c1ccsn1-c1ccc(Cl)cc1			
6 (≈ 15.8 µM)	12.5 (≈ 32.9 µM)	25 (≈ 65.9 µM)	12.5 (≈ 32.9 µM)	12.5 (≈ 32.9 µM)	O=C1OC(Cn2sccc2=O)CN1c1ccc(N2CCOCC2)c(F)c1 (stereo not given)			
1.5 (≈ 7.68 µM)	3 (≈ 15.4 µM)	6 (≈ 30.7 µM)	12.5 (≈ 64 µM)	12.5 (≈ 64 µM)	O=c1ccsn1-c1ccc(F)cc1			
3 (≈ 13.1 µM)	3 (≈ 13.1 µM)	6 (≈ 26.1 µM)	6 (≈ 26.1 µM)	12.5 (≈ 54.4 µM)	O=c1cc(Cl)sn1-c1ccc(F)cc1			
6 (≈ 24.4 µM)	10 (≈ 40.6 µM)	12.5 (≈ 50.8 µM)	12.5 (≈ 50.8 µM)	12.5 (≈ 50.8 µM)	O=c1cc(Cl)sn1-c1cccc(Cl)c1			
0.5 (≈ 2.22 µM)	0.5 (≈ 2.22 µM)	0.5 (≈ 2.22 µM)	12.5 (≈ 55.4 µM)	25 (≈ 111 µM)	O=c1cc(Cl)sn1Cc1ccccc1			
5 (≈ 17.9 µM)	5 (≈ 17.9 µM)	25 (≈ 89.4 µM)	12.5 (≈ 44.7 µM)	0.1 (≈ 0.358 µM)	O=c1cc(Cl)sn1-c1ccc(C(F)(F)F)cc1			

Reference: ChEMBL document CHEMBL1154609, “Synthesis and antibacterial activity of isothiazolyl oxazolidinones and analogous 3(2H)-isothiazolones” (Eur J Med Chem, 2010)
